# Data as given in ChEMBL document CHEMBL5724801, “EUbOPEN Chemogenomics Library - Multiplex” (2024).
# Where “and” joins values, the source holds several entries; their conditions need not be identical. Equal values may be shown once.
# Columns and labels:
# U2OS = assay: Multiplex assay against U2OS; assay type: toxicity, cell-based; settings: human
# Method in brief: (§1)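 Phenotypes for tubulin, mitochondrial mass and membrane permeability are expressed as per cents of healthy-nucleus cells. Cells were stained live at seeding with Hoechst33342, BioTracker Green Microtubule Cytoskeleton Dye, MitoTracker Red and Annexin V Alexa Fluor 680, then imaged after compound addition on a CQ1 microscope at 37°C and 5% CO2. Machine-learning gating in CellPathfinder separated Hoechst high-intensity objects from normal cells, divided normal cells by nuclear state (healthy, pyknosed, fragmented) and divided pyknosed cells into mitotic or apoptotic.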
# Fibroblast = assay: Multiplex assay against human fibroblast; assay type: toxicity, cell-based; method in brief: as §1
# [1] = 12 h, 1 µM, compound concentration 1 uM
# [2] = 12 h, 10 µM, compound concentration 10 uM
# [3] = 24 h, 1 µM, compound concentration 1 uM
# [4] = 24 h, 10 µM, compound concentration 10 uM
# [5] = 48 h, 1 µM, compound concentration 1 uM
# [6] = 48 h, 10 µM, compound concentration 10 uM
smiles,measurement,setting,value
CCCCCN1C(=O)C2(COc3cc4c(cc32)OCO4)c2ccccc21 (configuration not stated),Population Apoptotic (%),U2OS; [1],29.41% and 64%
same,Population Fragmented Nuclei (%),U2OS; [1],1.7% and 1.92%
same,Population Healthy Nuclei (%),U2OS; [1],87.47% and 82.05%
same,Population Hoechst High Intensity Objects (%),U2OS; [1],0%
same,Population Membrane Permeable-Phenotype (%),U2OS; [1],0.49% and 3.91%
same,Population Mitochondria Different-Phenotype (%),U2OS; [1],0.24% and 7.81%
same,Population Mitotic Cells (%),U2OS; [1],70.59% and 36%
same,Population Normal (%),U2OS; [1],100%
same,Population Pyknosed Nuclei (%),U2OS; [1],10.83% and 16.03%
same,Population Tubulin-Different-Phenotype (%),U2OS; [1],0.49% and 0%
same,Population Apoptotic (%),U2OS; [2],35.71% and 31.82%
same,Population Fragmented Nuclei (%),U2OS; [2],1.52% and 0%
same,Population Healthy Nuclei (%),U2OS; [2],91.37% and 84.93%
same,Population Hoechst High Intensity Objects (%),U2OS; [2],0%
same,Population Membrane Permeable-Phenotype (%),U2OS; [2],1.94% and 4.84%
same,Population Mitotic Cells (%),U2OS; [2],64.29% and 68.18%
same,Population Normal (%),U2OS; [2],100%
same,Population Pyknosed Nuclei (%),U2OS; [2],7.11% and 15.07%
same,Population Tubulin-Different-Phenotype (%),U2OS; [2],2.22% and 2.42%
same,Total Cell Count,U2OS; [2],394 and 146
same,Population Apoptotic (%),U2OS; [3],41.07% and 40%
same,Population Fragmented Nuclei (%),U2OS; [3],1.74% and 2.44%
same,Population Healthy Nuclei (%),U2OS; [3],89.42% and 80.49%
same,Population Hoechst High Intensity Objects (%),U2OS; [3],0%
same,Population Membrane Permeable-Phenotype (%),U2OS; [3],0.88% and 2.42%
same,Population Mitochondria Different-Phenotype (%),U2OS; [3],0% and 7.27%
same,Population Mitotic Cells (%),U2OS; [3],58.93% and 60%
same,Population Normal (%),U2OS; [3],100%
same,Population Pyknosed Nuclei (%),U2OS; [3],8.85% and 17.07%
same,Population Tubulin-Different-Phenotype (%),U2OS; [3],0.18% and 1.82%
same,Population Apoptotic (%),U2OS; [4],23.33% and 32.14%
same,Population Fragmented Nuclei (%),U2OS; [4],2.09% and 1.2%
same,Population Healthy Nuclei (%),U2OS; [4],86.5% and 81.93%
same,Population Hoechst High Intensity Objects (%),U2OS; [4],0%
same,Population Membrane Permeable-Phenotype (%),U2OS; [4],1.1% and 8.09%
same,Population Mitotic Cells (%),U2OS; [4],76.67% and 67.86%
same,Population Normal (%),U2OS; [4],100%
same,Population Pyknosed Nuclei (%),U2OS; [4],11.41% and 16.87%
same,Population Tubulin-Different-Phenotype (%),U2OS; [4],2.42% and 3.68%
same,Population Apoptotic (%),U2OS; [5],40.17% and 47.5%
same,Population Fragmented Nuclei (%),U2OS; [5],3.56% and 1.97%
same,Population Healthy Nuclei (%),U2OS; [5],86.74% and 86.8%
same,Population Hoechst High Intensity Objects (%),U2OS; [5],0%
same,Population Membrane Permeable-Phenotype (%),U2OS; [5],0.86% and 1.29%
same,Population Mitochondria Different-Phenotype (%),U2OS; [5],0% and 3.56%
same,Population Mitotic Cells (%),U2OS; [5],59.83% and 52.5%
same,Population Normal (%),U2OS; [5],100%
same,Population Pyknosed Nuclei (%),U2OS; [5],9.69% and 11.24%
same,Population Tubulin-Different-Phenotype (%),U2OS; [5],0.38% and 0.97%
same,Population Apoptotic (%),U2OS; [6],41.89% and 71.05%
same,Population Fragmented Nuclei (%),U2OS; [6],2.63% and 1.47%
same,Population Healthy Nuclei (%),U2OS; [6],89.58% and 84.56%
same,Population Hoechst High Intensity Objects (%),U2OS; [6],0%
same,Population Membrane Permeable-Phenotype (%),U2OS; [6],0.71% and 3.91%
same,Population Mitotic Cells (%),U2OS; [6],58.11% and 28.95%
same,Population Normal (%),U2OS; [6],100%
same,Population Pyknosed Nuclei (%),U2OS; [6],7.79% and 13.97%
same,Population Tubulin-Different-Phenotype (%),U2OS; [6],1.29% and 1.74%
same,Population Apoptotic (%),Fibroblast; [1],17.31% and 20.59%
same,Population Fragmented Nuclei (%),Fibroblast; [1],11.05% and 2.26%
same,Population Healthy Nuclei (%),Fibroblast; [1],61.58% and 82.35%
same,Population Hoechst High Intensity Objects (%),Fibroblast; [1],0%
same,Population Membrane Permeable-Phenotype (%),Fibroblast; [1],2.56% and 3.85%
same,Population Mitochondria Different-Phenotype (%),Fibroblast; [1],11.97% and 6.04%
same,Population Mitotic Cells (%),Fibroblast; [1],82.69% and 79.41%
same,Population Normal (%),Fibroblast; [1],100%
same,Population Pyknosed Nuclei (%),Fibroblast; [1],27.37% and 15.38%
same,Population Tubulin-Different-Phenotype (%),Fibroblast; [1],20.51% and 12.09%
same,Total Cell Count,Fibroblast; [1],190 and 221
same,Population Fragmented Nuclei (%),Fibroblast; [2],8.24% and 5.79%
same,Population Healthy Nuclei (%),Fibroblast; [2],54.95% and 72.97%
same,Population Hoechst High Intensity Objects (%),Fibroblast; [2],0%
same,Population Membrane Permeable-Phenotype (%),Fibroblast; [2],4% and 3.7%
same,Population Mitochondria Different-Phenotype (%),Fibroblast; [2],14% and 13.76%
same,Population Mitotic Cells (%),Fibroblast; [2],97.01% and 85.45%
same,Population Normal (%),Fibroblast; [2],100%
same,Population Pyknosed Nuclei (%),Fibroblast; [2],36.81% and 21.24%
same,Population Tubulin-Different-Phenotype (%),Fibroblast; [2],36% and 35.45%
same,Total Cell Count,Fibroblast; [2],182 and 259
same,Population Apoptotic (%),Fibroblast; [3],18.18% and 13.04%
same,Population Fragmented Nuclei (%),Fibroblast; [3],9.76% and 2.67%
same,Population Healthy Nuclei (%),Fibroblast; [3],74.15% and 87.11%
same,Population Hoechst High Intensity Objects (%),Fibroblast; [3],0%
same,Population Membrane Permeable-Phenotype (%),Fibroblast; [3],4.61% and 1.53%
same,Population Mitochondria Different-Phenotype (%),Fibroblast; [3],7.89% and 4.59%
same,Population Mitotic Cells (%),Fibroblast; [3],81.82% and 86.96%
same,Population Normal (%),Fibroblast; [3],100%
